{"source": "ChEMBL document CHEMBL1828566", "about": "“Synthesis of 4β-triazole-podophyllotoxin derivatives by azide-alkyne cycloaddition and biological evaluation as potential antitumor agents” (Eur J Med Chem, 2011)", "key": {"[1]": {"assay": "Selectivity index, ratio of IC50 for VP-16 to compound for human K562/A02 cells after 2 days by MTT assay", "type": "functional"}, "[2]": {"test_system": "K562", "assay": "Cytotoxicity against human K562 cells after 2 days by MTT assay", "type": "functional, cell-based", "conditions": "K562, 48 h", "how_it_was_run": "(§1)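 Exponentially growing cells were seeded in 96-well plates, precultured 1 day, exposed to test compounds over a range of concentrations, then incubated 2 more days.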"}, "[3]": {"assay": "Cytotoxicity against human K562/A02 cells after 2 days by MTT assay", "type": "functional, cell-based", "conditions": "K562/A02, 48 h", "how_it_was_run": "as §1"}, "[4]": {"test_system": "HeLa", "assay": "Selectivity index, ratio of IC50 for VP-16 to compound for human HeLa cells after 2 days by MTT assay", "type": "functional"}, "[5]": {"test_system": "K562", "assay": "Selectivity index, ratio of IC50 for VP-16 to compound for human K562 cells after 2 days by MTT assay", "type": "functional"}, "[6]": {"test_system": "HeLa", "assay": "Cytotoxicity against human HeLa cells after 2 days by MTT assay", "type": "functional, cell-based", "conditions": "48 h", "how_it_was_run": "as §1"}}, "note": "Structures can show the parent of a compound that is named as a salt.", "data": [{"smiles": "COc1cc([C@@H]2c3cc4c(cc3[C@@H](n3cc(C(=O)Nc5ccccc5Cl)nn3)[C@H]3COC(=O)[C@H]23)OCO4)cc(OC)c1OC", "values": [{"measurement": "Ratio IC50", "setting": "[1]", "result": ">40"}, {"measurement": "IC50", "setting": "[2]", "result": 53, "unit": "nM"}, {"measurement": "IC50", "setting": "[3]", "result": 59, "unit": "nM"}, {"measurement": "Ratio IC50", "setting": "[4]", "result": ">40"}, {"measurement": "Ratio IC50", "setting": "[5]", "result": ">40"}, {"measurement": "IC50", "setting": "[6]", "result": 82, "unit": "nM"}]}, {"smiles": "COc1cc([C@@H]2c3cc4c(cc3[C@@H](O[C@@H]3O[C@@H]5CO[C@@H](C)O[C@H]5[C@H](O)[C@H]3O)[C@H]3COC(=O)[C@H]23)OCO4)cc(OC)c1O", "note": "[ETOPOSIDE]", "values": [{"measurement": "IC50", "setting": "[2]", "result": 2110, "unit": "nM"}, {"measurement": "IC50", "setting": "[3]", "result": 152000, "unit": "nM"}, {"measurement": "IC50", "setting": "[6]", "result": 6270, "unit": "nM"}]}, {"smiles": "COc1cc([C@@H]2c3cc4c(cc3[C@@H](n3cc(C(=O)Nc5ccc(C)cc5)nn3)[C@H]3COC(=O)[C@H]23)OCO4)cc(OC)c1OC", "values": [{"measurement": "IC50", "setting": "[2]", "result": "> 100000", "unit": "nM"}, {"measurement": "IC50", "setting": "[3]", "result": "> 100000", "unit": "nM"}, {"measurement": "IC50", "setting": "[6]", "result": "> 100000", "unit": "nM"}]}, {"smiles": "COc1cc([C@@H]2c3cc4c(cc3[C@@H](n3cc(-c5cccnc5)nn3)[C@H]3COC(=O)[C@H]23)OCO4)cc(OC)c1OC", "values": [{"measurement": "IC50", "setting": "[2]", "result": "> 10000", "unit": "nM"}, {"measurement": "IC50", "setting": "[3]", "result": "> 10000", "unit": "nM"}, {"measurement": "IC50", "setting": "[6]", "result": 35300, "unit": "nM"}]}, {"smiles": "COc1cc([C@@H]2c3cc4c(cc3[C@@H](n3cc(CCC(=O)O)nn3)[C@H]3COC(=O)[C@H]23)OCO4)cc(OC)c1OC", "values": [{"measurement": "IC50", "setting": "[2]", "result": "> 10000", "unit": "nM"}, {"measurement": "IC50", "setting": "[3]", "result": "> 10000", "unit": "nM"}, {"measurement": "IC50", "setting": "[6]", "result": "> 10000", "unit": "nM"}]}, {"smiles": "COc1cc([C@@H]2c3cc4c(cc3[C@@H](n3cc(CNc5ccc(C)cc5)nn3)[C@H]3COC(=O)[C@H]23)OCO4)cc(OC)c1OC", "values": [{"measurement": "IC50", "setting": "[2]", "result": 470, "unit": "nM"}, {"measurement": "IC50", "setting": "[3]", "result": 520, "unit": "nM"}, {"measurement": "IC50", "setting": "[6]", "result": 845, "unit": "nM"}]}, {"smiles": "COc1cc([C@@H]2c3cc4c(cc3[C@@H](n3cc(CN(C)C)nn3)[C@H]3COC(=O)[C@H]23)OCO4)cc(OC)c1OC", "values": [{"measurement": "IC50", "setting": "[2]", "result": "> 10000", "unit": "nM"}, {"measurement": "IC50", "setting": "[3]", "result": "> 10000", "unit": "nM"}, {"measurement": "IC50", "setting": "[6]", "result": "> 10000", "unit": "nM"}]}, {"smiles": "COc1cc([C@@H]2c3cc4c(cc3[C@H](O)[C@H]3COC(=O)[C@H]23)OCO4)cc(OC)c1OC", "note": "[PODOFILOX]", "values": [{"measurement": "IC50", "setting": "[2]", "result": 30, "unit": "nM"}, {"measurement": "IC50", "setting": "[3]", "result": 170, "unit": "nM"}, {"measurement": "IC50", "setting": "[6]", "result": 100, "unit": "nM"}]}, {"smiles": "COc1cc([C@@H]2c3cc4c(cc3[C@@H](n3nncc3C(=O)Nc3ccc(C)cc3)[C@H]3COC(=O)[C@H]23)OCO4)cc(OC)c1OC", "values": [{"measurement": "IC50", "setting": "[2]", "result": 5100, "unit": "nM"}, {"measurement": "IC50", "setting": "[3]", "result": 19800, "unit": "nM"}, {"measurement": "IC50", "setting": "[6]", "result": "> 10000", "unit": "nM"}]}, {"smiles": "COc1cc([C@@H]2c3cc4c(cc3[C@@H](n3cc(C(=O)O)nn3)[C@H]3COC(=O)[C@H]23)OCO4)cc(OC)c1OC", "values": [{"measurement": "IC50", "setting": "[2]", "result": 5400, "unit": "nM"}, {"measurement": "IC50", "setting": "[3]", "result": 8870, "unit": "nM"}, {"measurement": "IC50", "setting": "[6]", "result": "> 10000", "unit": "nM"}]}, {"smiles": "COc1cc([C@@H]2c3cc4c(cc3[C@@H](n3nncc3-c3cccnc3)[C@H]3COC(=O)[C@H]23)OCO4)cc(OC)c1OC", "values": [{"measurement": "IC50", "setting": "[2]", "result": 390, "unit": "nM"}, {"measurement": "IC50", "setting": "[3]", "result": 1230, "unit": "nM"}, {"measurement": "IC50", "setting": "[6]", "result": 1460, "unit": "nM"}]}, {"smiles": "COC(=O)c1cn([C@@H]2c3cc4c(cc3[C@@H](c3cc(OC)c(OC)c(OC)c3)[C@H]3C(=O)OC[C@@H]32)OCO4)nn1", "values": [{"measurement": "IC50", "setting": "[2]", "result": 4150, "unit": "nM"}, {"measurement": "IC50", "setting": "[3]", "result": 2070, "unit": "nM"}, {"measurement": "IC50", "setting": "[6]", "result": 1120, "unit": "nM"}]}, {"smiles": "CCN(CC)C(=O)c1cn([C@@H]2c3cc4c(cc3[C@@H](c3cc(OC)c(OC)c(OC)c3)[C@H]3C(=O)OC[C@@H]32)OCO4)nn1", "values": [{"measurement": "IC50", "setting": "[2]", "result": "> 10000", "unit": "nM"}, {"measurement": "IC50", "setting": "[3]", "result": "> 10000", "unit": "nM"}, {"measurement": "IC50", "setting": "[6]", "result": "> 10000", "unit": "nM"}]}, {"smiles": "COc1cccc2c1C(=O)c1c(O)c3c(c(O)c1C2=O)C[C@@](O)(C(=O)CO)C[C@@H]3O[C@H]1C[C@H](N)[C@H](O)[C@H](C)O1", "note": "[DOXORUBICIN HYDROCHLORIDE]", "values": [{"measurement": "IC50", "setting": "[2]", "result": 360, "unit": "nM"}, {"measurement": "IC50", "setting": "[3]", "result": 19200, "unit": "nM"}, {"measurement": "IC50", "setting": "[6]", "result": 430, "unit": "nM"}]}, {"smiles": "CCOC(=O)c1cnnn1[C@@H]1c2cc3c(cc2[C@@H](c2cc(OC)c(OC)c(OC)c2)[C@H]2C(=O)OC[C@@H]21)OCO3", "values": [{"measurement": "IC50", "setting": "[2]", "result": 850, "unit": "nM"}, {"measurement": "IC50", "setting": "[3]", "result": 690, "unit": "nM"}, {"measurement": "IC50", "setting": "[6]", "result": 920, "unit": "nM"}]}, {"smiles": "COC(=O)c1cnnn1[C@@H]1c2cc3c(cc2[C@@H](c2cc(OC)c(OC)c(OC)c2)[C@H]2C(=O)OC[C@@H]21)OCO3", "values": [{"measurement": "IC50", "setting": "[2]", "result": 400, "unit": "nM"}, {"measurement": "IC50", "setting": "[3]", "result": 600, "unit": "nM"}, {"measurement": "IC50", "setting": "[6]", "result": 420, "unit": "nM"}]}, {"smiles": "COc1cc([C@@H]2c3cc4c(cc3[C@@H](n3cc(CNc5ccccc5)nn3)[C@H]3COC(=O)[C@H]23)OCO4)cc(OC)c1OC", "values": [{"measurement": "IC50", "setting": "[2]", "result": 5730, "unit": "nM"}, {"measurement": "IC50", "setting": "[3]", "result": 5960, "unit": "nM"}, {"measurement": "IC50", "setting": "[6]", "result": 2360, "unit": "nM"}]}, {"smiles": "CCOC(=O)c1cn([C@@H]2c3cc4c(cc3[C@@H](c3cc(OC)c(OC)c(OC)c3)[C@H]3C(=O)OC[C@@H]32)OCO4)nn1", "values": [{"measurement": "IC50", "setting": "[2]", "result": 4250, "unit": "nM"}, {"measurement": "IC50", "setting": "[3]", "result": 2210, "unit": "nM"}, {"measurement": "IC50", "setting": "[6]", "result": 3530, "unit": "nM"}]}]}
